Entries after “also recorded” stand apart in the source; their conditions may differ.
How the values were obtained:
PfHsp70-z = biological target: T1, PfHsp70-z (Plasmodium falciparum, UniProt Q8IC01); conditions: previous study, ref [10], cited from earlier work
T1 sequence (Q8IC01 1-873): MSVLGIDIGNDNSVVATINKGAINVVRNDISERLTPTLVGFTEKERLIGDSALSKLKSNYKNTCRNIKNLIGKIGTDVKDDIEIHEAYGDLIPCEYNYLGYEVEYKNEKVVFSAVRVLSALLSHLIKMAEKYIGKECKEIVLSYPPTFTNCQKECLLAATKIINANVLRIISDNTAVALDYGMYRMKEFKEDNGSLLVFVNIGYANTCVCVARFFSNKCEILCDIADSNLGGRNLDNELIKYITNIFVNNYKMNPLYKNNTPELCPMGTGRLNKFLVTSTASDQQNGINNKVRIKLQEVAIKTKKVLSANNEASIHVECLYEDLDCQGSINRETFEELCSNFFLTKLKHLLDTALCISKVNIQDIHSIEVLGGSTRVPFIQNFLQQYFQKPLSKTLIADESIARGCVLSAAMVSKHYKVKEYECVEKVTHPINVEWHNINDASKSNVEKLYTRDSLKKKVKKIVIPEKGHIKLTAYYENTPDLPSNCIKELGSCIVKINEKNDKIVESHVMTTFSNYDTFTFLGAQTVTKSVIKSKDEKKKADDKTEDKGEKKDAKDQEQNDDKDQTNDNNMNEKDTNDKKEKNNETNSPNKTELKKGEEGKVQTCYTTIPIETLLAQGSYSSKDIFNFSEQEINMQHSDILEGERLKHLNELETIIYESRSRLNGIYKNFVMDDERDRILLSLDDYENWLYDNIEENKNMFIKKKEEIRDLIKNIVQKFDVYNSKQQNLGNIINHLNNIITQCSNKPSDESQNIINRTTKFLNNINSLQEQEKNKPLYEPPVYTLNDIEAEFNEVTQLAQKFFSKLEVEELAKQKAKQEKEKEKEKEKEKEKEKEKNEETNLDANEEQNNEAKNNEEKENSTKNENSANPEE

PfHsp70-1 [1] = biological target: T2, PfHsp70-1 (Plasmodium falciparum, UniProt Q8IB24); conditions: previous study, ref [10], cited from earlier work
T2 sequence (Q8IB24 1-677): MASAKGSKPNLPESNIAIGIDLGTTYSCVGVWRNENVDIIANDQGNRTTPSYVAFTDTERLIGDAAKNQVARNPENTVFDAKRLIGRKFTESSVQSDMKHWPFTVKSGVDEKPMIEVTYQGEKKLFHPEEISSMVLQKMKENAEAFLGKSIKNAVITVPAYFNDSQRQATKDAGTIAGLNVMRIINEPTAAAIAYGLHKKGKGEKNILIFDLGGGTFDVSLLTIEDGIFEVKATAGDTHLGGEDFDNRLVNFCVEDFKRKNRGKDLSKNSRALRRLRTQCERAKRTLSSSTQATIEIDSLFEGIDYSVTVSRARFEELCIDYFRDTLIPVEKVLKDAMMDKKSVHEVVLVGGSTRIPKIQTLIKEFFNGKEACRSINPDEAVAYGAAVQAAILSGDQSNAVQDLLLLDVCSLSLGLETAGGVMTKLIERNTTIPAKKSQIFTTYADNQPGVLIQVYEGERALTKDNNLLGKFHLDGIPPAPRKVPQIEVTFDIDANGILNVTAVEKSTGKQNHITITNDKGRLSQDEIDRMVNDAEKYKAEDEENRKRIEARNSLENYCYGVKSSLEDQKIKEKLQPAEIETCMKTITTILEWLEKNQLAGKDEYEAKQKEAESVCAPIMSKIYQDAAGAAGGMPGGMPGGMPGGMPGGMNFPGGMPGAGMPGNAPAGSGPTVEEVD

PfHsp70-1 [2] = biological target: T2, PfHsp70-1; test: SPR self-association, immobilised ligand PfHsp70-1; type: binding
DnaK = DnaK (Escherichia coli, UniProt P0A6Y8); conditions: SPR; presence of ATP
Chain of DnaK (P0A6Y8 whole entry): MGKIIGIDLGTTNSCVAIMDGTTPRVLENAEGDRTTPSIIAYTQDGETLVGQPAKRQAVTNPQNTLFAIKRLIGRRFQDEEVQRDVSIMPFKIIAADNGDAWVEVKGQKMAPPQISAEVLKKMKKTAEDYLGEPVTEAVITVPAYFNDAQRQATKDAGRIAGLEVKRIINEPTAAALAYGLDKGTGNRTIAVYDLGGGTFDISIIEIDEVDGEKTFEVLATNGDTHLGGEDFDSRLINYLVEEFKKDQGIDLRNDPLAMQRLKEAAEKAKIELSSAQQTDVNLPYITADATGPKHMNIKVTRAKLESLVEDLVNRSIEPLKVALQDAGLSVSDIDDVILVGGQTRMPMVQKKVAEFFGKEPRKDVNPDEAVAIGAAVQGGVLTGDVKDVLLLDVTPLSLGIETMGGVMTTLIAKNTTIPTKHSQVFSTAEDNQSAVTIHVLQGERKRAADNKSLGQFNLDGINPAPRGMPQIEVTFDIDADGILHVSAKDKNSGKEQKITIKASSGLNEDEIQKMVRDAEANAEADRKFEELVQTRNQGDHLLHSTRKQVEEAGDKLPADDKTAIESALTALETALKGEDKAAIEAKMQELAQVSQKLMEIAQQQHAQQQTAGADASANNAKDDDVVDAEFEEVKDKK

[3] = system: clients from E. coli ΔdnaK52 cells; test: co-affinity assay coupled to LC-MS, clients from E. coli ΔdnaK52; type: binding
[4] = system: clients from E. coli JM109 cells; test: co-affinity assay coupled to LC-MS, clients from E. coli JM109; type: binding
In short: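 Pull-down bait was His-tagged Hsp70 (wild type or linker-swap variant), immobilised on cobalt resin in TBS (10 mM Tris-HCl pH 7.5, 50 mM NaCl, 10 mM imidazole) for 4 h at 4 °C, then washed 5×. E. coli JM109 lysate (prey) was added overnight at 4 °C, followed by 5 washes. Elution used 290 mM imidazole. Eluates were run on silver-stained SDS-PAGE; unique bands were excised and identified by LC-MS.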

proteins = conditions: ref [33]; cited from earlier work

GFRNNNMYRF
effect of nucleotide on peptide binding (PfHsp70-z): nucleotide independent | peptide preference (PfHsp70-z; vs GFRLLLMYRF): preferentially bind to the Asp-enriched peptide | effect of nucleotide on peptide affinity (PfHsp70-1 [1]): regulated by ADP/ATP | peptide preference (PfHsp70-1 [1]; vs GFRLLLMYRF): preferentially bind to the Asp-enriched peptide

GFRLLLMYRF
effect of nucleotide on peptide binding (PfHsp70-z): nucleotide independent | effect of nucleotide on peptide affinity (PfHsp70-1 [1]): regulated by ADP/ATP

PfHsp70-1: canonical cytosolic Hsp70 chaperone of Plasmodium falciparum, recombinant
self-association without nucleotide vs ADP (PfHsp70-1 [2]): comparable affinity in the absence of nucleotide and in the presence of ADP | effect of ATP on self-association (PfHsp70-1 [2]; ATP vs apo- or ADP-states): tenfold increase; also recorded: promoted by ATP

DnaK: E. coli Hsp70, recombinant
effect of ATP on self-association (DnaK): promoted by ATP | association with CH60/GroEL [3]: associated with DnaK within the E. coli ΔdnaK52 cell background | number of clients bound [3]: 110 clients | size of another prominent client cluster [3]: above 100 kDa | association with CH60/GroEL [4]: not with DnaK | pI of a further group of clients [4]: around 9.5 | pI of majority of clients [4]: 5.5–6.0 | pI of some unique clients [4]: above 10 | size of most clients [4]: around 50 kDa | number of unique clients ([4]; unique relative to the other chaperone): 41 clients | number of aggregation-prone (unstable) clients (proteins): ~180 proteins
